Runt-CBFb FRET = blocks binding of human RUNX1 Runt domain to CBFb; Cerulean-Runt/Venus-CBFb FRET ratio 530/480, 1 h; AID 1496; 220,000 tested, 0.46% active; inhibition, % at 20 µM; Q01196+Q13951;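 active means inhibition over about 50% at 20 µM in the single-dose screen, limit read from the data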;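 further: 0% = DMSO wells and 100% = excess unlabeled CBFb competitor control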
Target sequence (Q01196 whole entry, looked up, the tested form may be a part): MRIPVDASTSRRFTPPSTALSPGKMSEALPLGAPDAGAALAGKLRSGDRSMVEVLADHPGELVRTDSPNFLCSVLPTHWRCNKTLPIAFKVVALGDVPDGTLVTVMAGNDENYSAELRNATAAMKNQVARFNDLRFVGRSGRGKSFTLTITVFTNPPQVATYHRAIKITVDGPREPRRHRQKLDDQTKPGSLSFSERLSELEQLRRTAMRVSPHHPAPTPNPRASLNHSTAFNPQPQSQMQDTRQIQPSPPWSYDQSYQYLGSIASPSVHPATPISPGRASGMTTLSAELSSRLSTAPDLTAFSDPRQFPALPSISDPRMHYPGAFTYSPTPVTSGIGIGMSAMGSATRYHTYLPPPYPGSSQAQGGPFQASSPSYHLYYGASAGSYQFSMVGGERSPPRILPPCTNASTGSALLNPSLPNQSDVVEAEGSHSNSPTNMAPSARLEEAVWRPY
Target sequence (Q13951 whole entry, looked up, the tested form may be a part): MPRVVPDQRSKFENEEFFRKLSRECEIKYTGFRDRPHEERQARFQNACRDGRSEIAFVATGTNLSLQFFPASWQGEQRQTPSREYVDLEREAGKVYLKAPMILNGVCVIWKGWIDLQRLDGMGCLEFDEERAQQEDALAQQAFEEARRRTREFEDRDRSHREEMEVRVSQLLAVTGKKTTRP
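test system = Cerulean-tagged RUNX1 Runt domain (FRET donor) fusion protein | reagent = Venus-CBFb binding partner, 100 nM | incubation = protein complex preformed 1 h, compound exposure 1 h, room temperature, dark | detection = FRET fluorescence | read-out basis = loss of energy transfer signal | controls = 5 µM unlabeled CBFb as full-inhibition high control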
IMP-1 inhibitor = blocks Pseudomonas aeruginosa IMP-1 metallo-beta-lactamase | inhibition, % at 5.6 µM | AID 1556 | 290,000 tested, 0.45% active | purified IMP-1, nitrocefin hydrolysis, epi-absorbance fluorescence;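 active means inhibition above the mean plus 3 SD of all compounds in the same screening run, cut at about 4.5% in these data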;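 further: 0% = IMP-1 with DMSO and 100% = DMSO wells lacking enzyme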
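Assay system: purified IMP-1; Quantity: IMP-1 0.2 nM before substrate addition; Medium: HEPES buffer pH 7.1 with ZnSO4 and Brij 35; Incubation: 15 min enzyme–compound preincubation, then 25 min nitrocefin reaction, 25 °C; Signal: fluorescence quenching readout, ex 480/em 530 nm; Controls: DMSO with and without IMP-1; Repeats: singlicate testing.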
VIM-2 inh = blocks Pseudomonas aeruginosa VIM-2 metallo-beta-lactamase; purified VIM-2, nitrocefin hydrolysis, epi-absorbance fluorescence; inhibition, % at 5.6 µM; 290,000 tested, 0.89% active; AID 1527;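 active means inhibition above the mean of all tested compounds plus 3 SD, cutoff set per screening run, cut at about 7.5% in these data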;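 further: red hydrolysis product quenches plate fluorescence so inhibitors raise well fluorescence; 0% = enzyme with DMSO and 100% = DMSO without enzyme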
Runt-SMMHC FRET = blocks binding of human RUNX1 Runt domain to CBFb-SMMHC | inhibition, % at 20 µM | Cerulean-Runt/Venus-CBFb-SMMHC FRET ratio 530/480, 1 h | Q01196+Q13951 | 220,000 tested, 0.74% active;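 active means mean inhibition across duplicate retests at 20 µM reaching about 50%, limit read from the data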;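 further: 0% = DMSO wells and 100% = wells with excess untagged CBFb-SMMHC; inhibitors lower the FRET ratio by blocking Runt binding to CBFb-SMMHC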
RanGTP-Imp inh = inhibitors of RanGTP-importin-beta interaction, primary screen, biochemical, FRET, CFP-Ran, YFP-importin-beta, homogeneous; cell-free CFP-Ran/YFP-importin-beta FRET ratio; inhibition, % (concentration not given with the values); 300,000 tested, 1.1% active;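 active means more than half of the replicate wells show a fall in the fluorescence ratio signal beyond about 16%, limit read from the data, passing the limit was not always enough; inconclusive means exactly half of the replicate wells pass the set limit; inactive means fewer than half of replicates pass the limit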;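 further: 0% = DMSO wells and 100% = Ran loaded with GDP instead of GTP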
An asterisk follows results filed as active; u = inconclusive; x = no result shown. Rows were chosen to be rich in hits. Some 2.6% of all compounds tested hit in one or more screens of this group.

SMILES | Runt-CBFb FRET | IMP-1 inhibitor | VIM-2 inh | Runt-SMMHC FRET | RanGTP-Imp inh
CCc1c(C)c(C#N)c2nc3ccccc3n2c1Cl | -10 | 1 | 3 | -31 | 21*
COC(=O)c1c(NC(=O)C(C)C)sc2c1CCN(Cc1ccccc1)C2 | x | -3 | 0 | x | 54*
COc1ccc(CNC(=O)[C@H](CCSC)NC(=O)N2CCn3c2nc2ccccc23)cc1 | x | -2 | -3 | x | 1
CCN(CC)CCCNC(=O)c1cc2c(-c3ccc(Cl)cc3)nn(C)c2s1 | 0 | -1 | -1 | -5 | 1
COCCn1c(N)c(C(=O)Nc2sc3c(c2C(=O)OC)CCCC3)c2nc3ccccc3nc21 | 87* | -7 | -3 | 32 | 1
O=C1NC(c2ccccc2O)Nc2ccccc21 (stereo not given) | x | -1 | 2 | x | 3
CNC(=S)Nc1cc(OC)c(NC(=O)c2ccco2)cc1OC | 2 | 0 | -1 | -2 | 2
COc1ccc(/C=N/n2nnnc2N)c(OC)c1 | x | -4 | -3 | x | -5
Cc1[nH]n(-c2ccccc2)c(=O)c1N=Nc1ccc(C(N)=O)cc1 | x | -2 | 12* | x | -2
CC(Oc1ccccc1C(N)=O)C(=O)Nc1ccc(S(=O)(=O)N2CCCC2)cc1 (stereo not given) | x | x | x | x | -3
Nc1n[nH]c2cc(=O)n(-c3cccc(C(F)(F)F)c3)nc12 | 64* | -4 | -4 | 86* | 118*
N#C/C(=C\c1ccc(F)cc1)C(=O)Nc1ccccn1 | x | 0 | 0 | x | 39*
COc1ccc(OCC(=O)NNC(=O)Cc2coc3cc(OC)ccc23)cc1 | 1 | 5.6* | -2 | -3 | -1
CC(C)Cc1nnc(NC(=O)CCC(=O)NC2CCCCCC2)s1 | x | -2 | -1 | x | -1
CCCCN(Cc1ccco1)C(=O)C1CCCN(c2ncnc3c2nc2n3CCCCC2)C1 (stereo not given) | x | -5 | -2 | x | -1
Cc1ccc(-n2nc3c(=O)n(CC(=O)NC4CCCCCC4)nc(C)c3c2C)cc1 | x | -4 | -3 | x | 3
Cc1cccc(N2CCN(C(=O)c3ccc4nc(-c5ccco5)c(-c5ccco5)nc4c3)CC2C)c1 (stereo not given) | 13 | 0 | -2 | -15 | 35*
Cc1coc2c(C)c3oc(=O)c(CCC(=O)N4C[C@H]5C[C@@H](C4)c4cccc(=O)n4C5)c(C)c3cc12 | x | -3 | 7.7* | x | -3
Oc1ccccc1CN1CCCC(N2CCN(c3cccc(C(F)(F)F)c3)CC2)C1 (stereo not given) | x | -5 | -1 | x | -3
CCNC(=O)C1=C(O)c2sccc2N(C)S1(=O)=O | 45 | -3 | -3 | 65* | 76*
CCN(CC)C(=S)Nc1cc(C(=O)OC)ccc1C(=O)OC | 20 | -3 | -2 | 32 | 38*
CCN(CC(=O)NCc1ccc(F)cc1)CC(=O)Nc1ccc(S(=O)(=O)N2CCCC2)cc1 | -5 | -1 | 0 | 0 | 17*
COc1cc(C(=O)NCC(c2ccco2)N2CCOCC2)cc(OC)c1OC (stereo not given) | x | x | x | x | 4
CCn1nc(NC(=O)c2ccncc2)c2cc3cccc(C)c3nc21 | 7 | 1 | 3 | 16 | u
O=C(C1=C(O)C(=O)N(CCN2CCOCC2)C1c1ccccn1)c1cccs1 (stereo not given) | 12 | -2 | 0 | 13 | 26*
SMILES | Runt-CBFb FRET | IMP-1 inhibitor | VIM-2 inh | Runt-SMMHC FRET | RanGTP-Imp inh
COC(=O)C1CCC(=S)N1C(=O)c1ccccc1 (stereo not given) | x | 20* | 1 | x | 1
Cc1sc2nc(COC(=O)CNC(=O)c3ccc(C(C)(C)C)cc3)[nH]c(=O)c2c1C | -8 | 8.6* | -4 | -6 | -1
N#Cc1cc2c(=O)n3ccccc3nc2n(CCCN2CCOCC2)c1=O | 77* | -5 | 0 | 62* | 95*
CCOC(=O)N1CCN(Cc2ccc3c(c2)OCO3)CC1 | x | -1 | -1 | x | -1
CC1CC(C)CN(S(=O)(=O)c2ccc3c(c2)CC(C)N3C(=O)C2CC2)C1 (stereo not given) | x | 0 | -1 | x | 3
CCCc1cc(-n2ccnc2)n2c(nc3ccccc32)c1C#N | 88* | -7 | 5 | 62* | u
Cc1nc(-n2[nH]c3c(c2=O)CCCC3)[nH]c(=O)c1Cc1ccccc1 | 1 | -3 | -3 | -9 | -14
CC(C)CN=Cc1c(O)c([N+](=O)[O-])cc2oc3c(c12)CCCC3 | 7 | 10* | -3 | -20 | -8
CCn1c2ccc(F)cc2c2nnc(SCCN3CCCCC3)nc21 | x | -3 | 10* | x | 0
FC(F)(F)c1cc(-c2cccs2)nc2cc(-c3cccs3)nn12 | -5 | -3 | -1 | -32 | 43*
CCCNc1nc2ccccc2n2c(C)nnc12 | x | -6 | 11* | x | -2
O=C(Nc1ccc(-c2ccc(N3CCCCC3)nn2)cc1)c1ccco1 | x | x | x | x | 2
COc1ccccc1OCC(=O)NCCCn1ccnc1 | 1 | 1 | -4 | 0 | 1
CN(C)S(=O)(=O)c1ccc(C(=O)NCc2nnc(SCC(=O)NCc3ccco3)o2)cc1 | x | -3 | -2 | x | 1
Cc1cc2oc(=O)cc(-c3cc4ccccc4o3)c2cc1O | x | 6.0* | 1 | x | -1
COc1cc(NC(=O)Nc2ccccc2OC)c(OC)cc1NC(=O)CN1CCCCC1 | x | 4.7* | -1 | 0 | -1
Cc1cccc(N=c2oc3cc(O)ccc3cc2C(N)=O)c1 | 10 | -1 | 0 | 79* | -2
CCn1nc(NC(=O)COC)c2cc3cc(C)ccc3nc21 | x | -2 | -1 | x | u
CN1CCc2c(C#N)c(N3CCOCC3)nc(NCC3CCCO3)c2C1 (stereo not given) | 33 | -1 | -1 | 6 | 70*
CC(C)Cc1nnc(NC(=O)CCC(=O)N2CCN(c3ccccc3F)CC2)s1 | x | -3 | -1 | x | 154*
COc1ccc(OC)c(-n2c(N)c(C(=O)NCC3CCCO3)c3nc4ccccc4nc32)c1 (stereo not given) | 15 | -5 | -2 | 34 | 11
C/C(CC(=O)Nc1ccc(N(C)C)cc1)=N\NC(=O)c1ccc([N+](=O)[O-])cc1 | x | -2 | 0 | x | 2
COc1ccc(N=Cc2nc(-c3ccco3)oc2O)cc1 | 1 | -5 | -7 | 5 | 20*
O=C(N/N=C\C=C\c1ccc2c(c1)OCO2)C1COc2cc3ccccc3cc2O1 (stereo not given) | 1 | -3 | -5 | 2 | 19*
CN(c1ccccc1)c1ccc(/C=C(\CCC(=O)O)c2nc3ccccc3s2)cc1[N+](=O)[O-] | -7 | -3 | 1 | -14 | 2
CC/C(=N\NS(=O)(=O)c1ccc(C)cc1)c1ccco1 | x | -1 | -2 | x | -5
Cc1nc(=O)c(-c2ccccc2)c(C)n1CC1CCCO1 (stereo not given) | -2 | -2 | 0 | -4 | 0
